Experimental data published in ChEMBL document CHEMBL4033754, “Antiobesity Effect of a Short-Length Peptide YY Analogue after Continuous Administration in Mice” (ACS Med Chem Lett, 2017).
pEC50, pIC50: −log10 of the molar value. Activity calls are given as the source filed them. The calls are words filed in the database; no cut-off is given here. Where a SMILES comes first, the peptide text is derived from it. [ ]: non-standard residue; d: D form. The star is where a group is joined. ξ: configuration not given here. ξCha = NC(CC1CCCCC1)C(=O)O; Aib = CC(C)(N)C(=O)O; Bz = O=C(c1ccccc1)*

Experiments:
[1] = Mean residence time in C57BL/6J mouse at 1 mg/kg, iv after 24 hrs by LC-MS/MS analysis; type: ADME, organism-based; details: in vivo
Method in brief: (§1)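 Single 1 mg/kg dose, intravenous or subcutaneous, to C57BL/6J mice. Blood sampled at 5, 10, 15, 30 min and 1, 3, 6, 8, 24 h post-dose. Plasma peptide quantified by LC/MS/MS. Parameters derived from the mean (n = 3) plasma concentration–time profile.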

Mus musculus [2] = test: Mean absorption time in C57BL/6J mouse at 1 mg/kg through subcutaneous administration after 24 hrs by LC-MS/MS analysis; type: ADME, organism-based; details: in vivo, sc; method in brief: as §1
[3] = Plasma concentration in C57BL/6J mouse at 1 mg/kg, iv after 5 mins by LC-MS/MS analysis; type: ADME, organism-based; method in brief: as §1
Mus musculus [4] = test: AUC (0 to 24 hrs) in C57BL/6J mouse at 1 mg/kg, iv by LC-MS/MS analysis; type: ADME, organism-based; design: dose 1 mg/kg, time < 24 hr, route intravenous; details: in vivo; method in brief: as §1
[5] = Volume of distribution at steady state in C57BL/6J mouse at 1 mg/kg, iv after 24 hrs by LC-MS/MS analysis; type: ADME, organism-based; details: in vivo, read-out: Vdss; method in brief: as §1
Mus musculus [6] = test: Total clearance in C57BL/6J mouse at 1 mg/kg, iv after 24 hrs by LC-MS/MS analysis; type: ADME, organism-based; details: in vivo; method in brief: as §1
[7] = Cmax in C57BL/6J mouse at 1 mg/kg through subcutaneous administration after 24 hrs by LC-MS/MS analysis; type: ADME, organism-based; design: dose 1 mg/kg, route subcutaneous; details: in vivo, sc; method in brief: as §1
[8] = Tmax in C57BL/6J mouse at 1 mg/kg through subcutaneous administration after 24 hrs by LC-MS/MS analysis; type: ADME, organism-based; details: in vivo, sc; method in brief: as §1
[9] = AUC (0 to 24 hrs) in C57BL/6J mouse at 1 mg/kg through subcutaneous administration after 24 hrs by LC-MS/MS analysis; type: ADME, organism-based; design: time < 24 hr, dose 1 mg/kg, route subcutaneous; details: in vivo, sc; method in brief: as §1
[10] = Mean residence time in C57BL/6J mouse at 1 mg/kg through subcutaneous administration after 24 hrs by LC-MS/MS analysis; type: ADME, organism-based; details: in vivo, sc; method in brief: as §1
Mus musculus [11] = test: Antiobesity activity in diet-induced obese C57BL/6J mouse model assessed as reduction in body weight at 1 mg/kg administered via subcutaneous osmotic pumps for 6 to 7 days relative to control; type: functional; design: scale not given: the % may be the effect or the level left
Method in brief: (§2)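 Male C57BL/6J DIO mice received peptides at 1 mg/(kg·day) by continuous subcutaneous osmotic pump for 6–7 days (n = 6 per group). Body weight reduction expressed as a percentage versus vehicle.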

Mus musculus [12] = test: Antiobesity activity in diet-induced obese C57BL/6J mouse assessed as reduction in body weight at 1 mg/kg administered via subcutaneous osmotic pumps for 7 days relative to control; type: functional; design: scale not given: the % may be the effect or the level left; method in brief: as §2
Mus musculus [13] = test: Anorectic activity in lean mouse assessed as inhibition of food intake at 300 nmol/kg through bolus subcutaneous administration relative to control; type: functional; details: sc
Mus musculus [14] = test: Antiobesity activity in lean C57BL/6J mouse assessed as inhibition of food intake at 1 mg/kg administered via subcutaneous osmotic pumps for 3 continuous days relative to control; details: sc
Mus musculus [15] = test: Antiobesity activity in lean C57BL/6J mouse assessed as inhibition of food intake at 0.3 mg/kg administered via subcutaneous osmotic pumps for 3 continuous days relative to control; details: sc
Mus musculus [16] = test: Antiobesity activity in diet-induced obese C57BL/6J mouse assessed as inhibition of food intake at 1 mg/kg administered via subcutaneous osmotic pumps for 7 days measured on day 4 of dosing; type: functional, organism-based
Method in brief: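 DIO mice given peptides continuously by subcutaneous osmotic pump for 7 days (n = 6), with body weight and cumulative food intake tracked daily. Statistics versus vehicle by Student's t test or Aspin-Welch test.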

[17] = Bioavailability in C57BL/6J mouse at 1 mg/kg through subcutaneous administration after 24 hrs by LC-MS/MS analysis; type: ADME, organism-based; details: in vivo, sc; method in brief: as §1
[18] = biological target: T1, Neuropeptide Y receptor type 2 (Homo sapiens, UniProt P49146); test: Displacement of [125I]-PYY from human Y2R expressed in CHO cell membranes after 60 mins by liquid scintillation method
T1 sequence (P49146 whole entry): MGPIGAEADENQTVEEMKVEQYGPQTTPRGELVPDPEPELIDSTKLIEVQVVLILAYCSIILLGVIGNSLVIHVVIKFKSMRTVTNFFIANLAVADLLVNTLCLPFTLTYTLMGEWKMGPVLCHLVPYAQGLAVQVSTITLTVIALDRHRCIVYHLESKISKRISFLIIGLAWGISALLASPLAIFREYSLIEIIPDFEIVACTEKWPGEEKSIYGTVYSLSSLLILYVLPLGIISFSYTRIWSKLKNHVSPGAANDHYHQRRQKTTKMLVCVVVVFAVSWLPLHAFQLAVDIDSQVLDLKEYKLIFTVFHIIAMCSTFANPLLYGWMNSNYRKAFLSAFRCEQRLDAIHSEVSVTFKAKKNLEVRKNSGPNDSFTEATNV

[19] = biological target: T1, Neuropeptide Y receptor type 2; test: Agonist activity at human Y2R expressed in CHO cell membranes assessed as [35S]GTPgammaS binding after 120 mins by liquid scintillation method; type: functional
Mus musculus [20] = test: Anorectic activity in lean mouse assessed as inhibition of food intake at 1000 nmol/kg through bolus subcutaneous administration relative to control; type: functional; details: sc

SMILES	MRT [1] [min]	MAT (Mus musculus [2]) [h]	concentration at 5 min [3] [nM]	AUC (Mus musculus [4]) [µM·h]	Vd [5] [L/kg]	CL (Mus musculus [6]) [mL/min/kg]	Cmax [7] [nM]	Tmax [8] [min]	AUC(0-t) at 24 h [9] [µM·h]	MRT [10] [min]	Activity (Mus musculus [11]) [%]	Activity (Mus musculus [12]) [%]	inhibition in vivo at 0.3 µmol/kg (Mus musculus [13]) [%]	inhibition in vivo at 1 mg/kg (Mus musculus [14]) [%]	inhibition in vivo at 0.3 mg/kg (Mus musculus [15]) [%]	inhibition (Mus musculus [16])	bioavailability [17] [%]	pIC50 [18]	pEC50 [19]	inhibition in vivo at 1 µmol/kg (Mus musculus [20]) [%]
CC(=O)N[C@@H](CO)C(=O)N1C[C@@H](O)C[C@@H]1C(=O)N[C@@H](CCCNC(=N)N)C(=O)N[C@@H](Cc1cnc[nH]1)C(=O)N[C@@H](CC1CCCCC1)C(=O)N[C@@H](CC1CCCCC1)C(=O)N[C@@H](CC(N)=O)C(=O)N[C@@H](CC(C)C)C(=O)NC(C)(C)C(=O)N[C@H](C(=O)N[C@@H](CCCNC(=N)N)C(=O)N[C@@H](CCC(N)=O)C(=O)N[C@@H](CCCNC(=N)N)C(=O)N[C@@H](CC1CCCCC1)C(N)=O)[C@@H](C)O [listing 1 of 2 here]	10.8	0.14	935	0.18	0.533	49.47	98.1	10.2	0.0336	19.2	–	–	–	–	–	–	–	–	–	–
CC(=O)N[C@@H](CO)C(=O)N1C[C@@H](O)C[C@@H]1C(=O)N[C@@H](CCCNC(=N)N)C(=O)N[C@@H](Cc1cnc[nH]1)C(=O)N[C@@H](CC1CCCCC1)C(=O)N[C@@H](CC1CCCCC1)C(=O)N[C@@H](CC(N)=O)C(=O)N[C@@H](CC(C)C)C(=O)NC(C)(C)C(=O)N[C@H](C(=O)N[C@@H](CCCNC(=N)N)C(=O)N[C@@H](CCC(N)=O)C(=O)N[C@@H](CCCNC(=N)N)C(=O)N[C@@H](CC1CCCCC1)C(N)=O)[C@@H](C)O [listing 2 of 2 here]	–	–	–	–	–	–	–	–	–	–	-10.2	7.4	23	79	47	–	–	–	–	–
CC(=O)N[C@@H](CO)C(=O)N1C[C@@H](O)C[C@@H]1C(=O)N[C@@H](CCCNC(=N)N)C(=O)N[C@@H](Cc1cnc[nH]1)C(=O)NC(CC1CCCCC1)C(=O)NC(CC1CCCCC1)C(=O)N[C@@H](CC(N)=O)C(=O)N[C@@H](CC(C)C)C(=O)NC(C)(C)C(=O)N[C@H](C(=O)N[C@@H](CCCNC(=N)N)C(=O)N[C@@H](CCC(N)=O)C(=O)N[C@@H](CCCNC(=N)N)C(=O)NC(CC1CCCCC1)C(N)=O)[C@@H](C)O (stereo partly specified)	–	–	–	–	–	–	–	–	–	–	–	–	–	–	–	Active	–	–	–	–
CC(C)C[C@H](NC(=O)[C@H](CC(N)=O)NC(=O)C(CC1CCCCC1)NC(=O)C(CC1CCCCC1)NC(=O)[C@H](Cc1cnc[nH]1)NC(=O)[C@H](CCCNC(=N)N)NC(=O)c1ccccc1)C(=O)NC(C)(C)C(=O)N[C@H](C(=O)N[C@@H](CCCNC(=N)N)C(=O)N[C@@H](CCC(N)=O)C(=O)N[C@@H](CCCNC(=N)N)C(=O)NC(CC1CCCCC1)C(N)=O)[C@@H](C)O (stereo partly specified) (Bz-RH[ξCha][ξCha]NL[Aib]TRQR[ξCha]-NH2)	27	2.72	7550	3.56	0.073	2.7	75.6	15	0.209	190	0.4	–	–	–	–	–	5.9	8.13	8.70	20
